Measurements: ChEMBL document CHEMBL1938318, “Design, synthesis and evaluation of novel molecules with a diphenyl ether nucleus as potential antitubercular agents” (Bioorg Med Chem Lett, 2012)
Active and inactive are the calls of the source. No cut-off for these calls is given here.

Columns and labels:
[1] = system: Mycobacterium tuberculosis; assay: Antitubercular activity against Mycobacterium bovis BCG infected in BALB/c mouse assessed as log reduction in CFU in lungs at 25 mg/kg, po qd administered 48 hrs post infection for 6 weeks measured after 6 weeks (reference value: 4.64+/-0.17 log10CFU); format: functional, variant bovis BCG
Procedure, shortened: (§1)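 Female BALB/c mice infected intravenously with approx. 1 × 10⁵ CFU M. bovis BCG; compound given orally at 25 mg/kg once daily for six weeks, then sacrificed. Lung and spleen homogenates plated on modified Lowenstein-Jensen medium, colonies counted after six weeks at 37 °C; mean log10 CFU per organ versus vehicle-treated group (n = 6–8 mice/group).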

[2] = system: Mycobacterium tuberculosis; assay: Antitubercular activity against Mycobacterium bovis BCG infected in BALB/c mouse assessed as log reduction in CFU in spleen at 25 mg/kg, po qd administered 48 hrs post infection for 6 weeks measured after 6 weeks (reference value: 4.79+/-0.25 log10CFU); format: functional, variant bovis BCG; procedure, shortened: as §1
[3] = system: Mycobacterium tuberculosis; assay: Antitubercular activity against Mycobacterium bovis BCG infected in BALB/c mouse assessed as reduction in perivascular accumulation of epitheloid macrophages in lungs at 25 mg/kg, po qd administered 48 hrs post infection for 6 weeks by hematoxylin/eosin staining; format: functional, organism-based; parameters: dose 25 mg/kg; conditions: variant bovis BCG
[4] = system: Mycobacterium tuberculosis; assay: Antitubercular activity against Mycobacterium bovis BCG infected in BALB/c mouse assessed as reduction in peribronchial accumulation of epitheloid macrophages in lungs at 25 mg/kg, po qd administered 48 hrs post infection for 6 weeks by hematoxylin/eosin staining; format: functional, organism-based; parameters: dose 25 mg/kg; conditions: variant bovis BCG
[5] = system: Mycobacterium tuberculosis; assay: Antitubercular activity against Mycobacterium bovis BCG infected in BALB/c mouse assessed as reduction in perivascular accumulation of granulocytes in lungs at 25 mg/kg, po qd administered 48 hrs post infection for 6 weeks by hematoxylin/eosin staining; format: functional, organism-based; parameters: dose 25 mg/kg; conditions: variant bovis BCG
[6] = system: Mycobacterium tuberculosis; assay: Antitubercular activity against Mycobacterium bovis BCG infected in BALB/c mouse assessed as reduction in peribronchial accumulation of granulocytes in lungs at 25 mg/kg, po qd administered 48 hrs post infection for 6 weeks by hematoxylin/eosin staining; format: functional, organism-based; parameters: dose 25 mg/kg; conditions: variant bovis BCG
[7] = system: Mycobacterium tuberculosis; assay: Antitubercular activity against Mycobacterium bovis BCG infected in BALB/c mouse assessed as reduction in perivascular accumulation of lymphocytes in lungs at 25 mg/kg, po qd administered 48 hrs post infection for 6 weeks by hematoxylin/eosin staining; format: functional, organism-based; parameters: dose 25 mg/kg; conditions: variant bovis BCG
[8] = system: Mycobacterium tuberculosis; assay: Antitubercular activity against Mycobacterium bovis BCG infected in BALB/c mouse assessed as reduction in peribronchial accumulation of lymphocytes in lungs at 25 mg/kg, po qd administered 48 hrs post infection for 6 weeks by hematoxylin/eosin staining; format: functional, organism-based; parameters: dose 25 mg/kg; conditions: variant bovis BCG

| Structure (SMILES) | log10cfu [1] | log10cfu [2] | Activity [3] | Activity [4] | Activity [5] | Activity [6] | Activity [7] | Activity [8] |
| --- | --- | --- | --- | --- | --- | --- | --- | --- |
| NNC(=O)c1ccncc1 [ISONIAZID] | 2 | 3 |  |  |  |  |  |  |
| O=C(Cc1cccc(Oc2ccccc2)c1)Nc1ccc(Cl)c(Cl)c1 | 2 | 2 | Active | Active | Active | Active | Active | Active |
